In ChEMBL document CHEMBL3576819, “Design, synthesis, biological evaluation and molecular docking studies of phenylpropanoid derivatives as potent anti-hepatitis B virus agents” (Eur J Med Chem, 2015):

Tests used:
[1] = Cytotoxicity against human HepG2.2.15 cells assessed as cell death after 9 days by MTT assay; assay type: cell-based, HepG2 2.2.15
Procedure, shortened: (§1)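 HepG2.2.15 cells (MEM, 10% FBS, 380 µg/ml G418, 37 °C, 5% CO2) seeded at 1×10^5 cells/ml, cultured 24 h, then exposed to various drug concentrations; drug-containing medium renewed every 3 d. OD read at 450 nm after 9 days; percent cell death calculated; CC50 = concentration killing 50% of cells. Means of at least two experiments.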

Hepatitis B virus [2] = test: Antiviral activity against Hepatitis B virus infected in human HepG2.2.15 cells assessed as inhibition of HBsAg secretion by ELISA; assay type: functional, organism-based; conditions: HepG2 2.2.15
Procedure, shortened: (§2)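 HepG2.2.15 cells (MEM, 10% FBS, 380 µg/ml G418) seeded at 1×10^5 cells/ml, held 24 h at 37 °C, then treated with various drug concentrations; medium with drug renewed every 3 d for up to 9 d. Culture medium sampled on days 3, 6 and 9, stored at -20 °C, and assayed for secreted antigen. Lamivudine as positive control; IC50 = 50% inhibition of secretion; means of at least two experiments.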

[3] = Selectivity index, ratio of CC50 for human HepG2.2.15 cells to IC50 for Hepatitis B virus infected in human HepG2.2.15 cells assessed as inhibition of HBsAg secretion; assay type: functional
Procedure, shortened: (§3)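 Selectivity index computed as CC50/IC50, with CC50 from cell death of HepG2.2.15 cells after 9 days of treatment (OD 450 nm) and IC50 from 50% inhibition of HBeAg or HBsAg secretion in the same cells; medium with drug renewed every 3 d.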

Hepatitis B virus [4] = test: Antiviral activity against Hepatitis B virus infected in human HepG2.2.15 cells assessed as inhibition of HBeAg secretion by ELISA; assay type: functional, organism-based; conditions: HepG2 2.2.15; procedure, shortened: as §2
[5] = Selectivity index, ratio of CC50 for human HepG2.2.15 cells to IC50 for Hepatitis B virus infected in human HepG2.2.15 cells assessed as inhibition of HBeAg secretion; assay type: functional; procedure, shortened: as §3
Hepatitis B virus [6] = test: Antiviral activity against Hepatitis B virus infected in human HepG2.2.15 cells assessed as inhibition of HBsAg secretion at 300 uM after 3 days by ELISA; assay type: functional; conditions: HepG2 2.2.15, 72 h; procedure, shortened: as §2
Hepatitis B virus [7] = test: Antiviral activity against Hepatitis B virus infected in human HepG2.2.15 cells assessed as inhibition of HBsAg secretion at 150 uM after 3 days by ELISA; assay type: functional; conditions: HepG2 2.2.15, 72 h; procedure, shortened: as §2
Hepatitis B virus [8] = test: Antiviral activity against Hepatitis B virus infected in human HepG2.2.15 cells assessed as inhibition of HBsAg secretion at 75 uM after 3 days by ELISA; assay type: functional; conditions: HepG2 2.2.15, 72 h; procedure, shortened: as §2
Hepatitis B virus [9] = test: Antiviral activity against Hepatitis B virus infected in human HepG2.2.15 cells assessed as inhibition of HBsAg secretion at 37.5 uM after 3 days by ELISA; assay type: functional; conditions: HepG2 2.2.15, 72 h; procedure, shortened: as §2
Hepatitis B virus [10] = test: Antiviral activity against Hepatitis B virus infected in human HepG2.2.15 cells assessed as inhibition of HBsAg secretion at 300 uM after 6 days by ELISA; assay type: functional; conditions: HepG2 2.2.15, 144 h; procedure, shortened: as §2
Hepatitis B virus [11] = test: Antiviral activity against Hepatitis B virus infected in human HepG2.2.15 cells assessed as inhibition of HBsAg secretion at 150 uM after 6 days by ELISA; assay type: functional; conditions: HepG2 2.2.15, 144 h; procedure, shortened: as §2
Hepatitis B virus [12] = test: Antiviral activity against Hepatitis B virus infected in human HepG2.2.15 cells assessed as inhibition of HBsAg secretion at 75 uM after 6 days by ELISA; assay type: functional; conditions: HepG2 2.2.15, 144 h; procedure, shortened: as §2
Hepatitis B virus [13] = test: Antiviral activity against Hepatitis B virus infected in human HepG2.2.15 cells assessed as inhibition of HBsAg secretion at 37.5 uM after 6 days by ELISA; assay type: functional; conditions: HepG2 2.2.15, 144 h; procedure, shortened: as §2
Hepatitis B virus [14] = test: Antiviral activity against Hepatitis B virus infected in human HepG2.2.15 cells assessed as inhibition of HBsAg secretion at 300 uM after 9 days by ELISA; assay type: functional; conditions: HepG2 2.2.15, 216 h; procedure, shortened: as §2
Hepatitis B virus [15] = test: Antiviral activity against Hepatitis B virus infected in human HepG2.2.15 cells assessed as inhibition of HBsAg secretion at 150 uM after 9 days by ELISA; assay type: functional; conditions: HepG2 2.2.15, 216 h; procedure, shortened: as §2
Hepatitis B virus [16] = test: Antiviral activity against Hepatitis B virus infected in human HepG2.2.15 cells assessed as inhibition of HBsAg secretion at 75 uM after 9 days by ELISA; assay type: functional; conditions: HepG2 2.2.15, 216 h; procedure, shortened: as §2
Hepatitis B virus [17] = test: Antiviral activity against Hepatitis B virus infected in human HepG2.2.15 cells assessed as inhibition of HBsAg secretion at 37.5 uM after 9 days by ELISA; assay type: functional; conditions: HepG2 2.2.15, 216 h; procedure, shortened: as §2
Hepatitis B virus [18] = test: Antiviral activity against Hepatitis B virus infected in human HepG2.2.15 cells assessed as cell survival at 300 uM after 9 days (reference value: 100%); assay type: functional; conditions: HepG2 2.2.15, 216 h; procedure, shortened: as §1
Hepatitis B virus [19] = test: Antiviral activity against Hepatitis B virus infected in human HepG2.2.15 cells assessed as cell survival at 150 uM after 9 days (reference value: 100%); assay type: functional; conditions: HepG2 2.2.15, 216 h; procedure, shortened: as §1
Hepatitis B virus [20] = test: Antiviral activity against Hepatitis B virus infected in human HepG2.2.15 cells assessed as cell survival at 75 uM after 9 days (reference value: 100%); assay type: functional; conditions: HepG2 2.2.15, 216 h; procedure, shortened: as §1
Hepatitis B virus [21] = test: Antiviral activity against Hepatitis B virus infected in human HepG2.2.15 cells assessed as cell survival at 37.5 uM after 9 days (reference value: 100%); assay type: functional; conditions: HepG2 2.2.15, 216 h; procedure, shortened: as §1
Hepatitis B virus [22] = test: Antiviral activity against Hepatitis B virus infected in human HepG2.2.15 cells assessed as inhibition of HBeAg secretion at 300 uM after 3 days by ELISA; assay type: functional; conditions: HepG2 2.2.15, 72 h; procedure, shortened: as §2
Hepatitis B virus [23] = test: Antiviral activity against Hepatitis B virus infected in human HepG2.2.15 cells assessed as inhibition of HBeAg secretion at 150 uM after 3 days by ELISA; assay type: functional; conditions: HepG2 2.2.15, 72 h; procedure, shortened: as §2
Hepatitis B virus [24] = test: Antiviral activity against Hepatitis B virus infected in human HepG2.2.15 cells assessed as inhibition of HBeAg secretion at 75 uM after 3 days by ELISA; assay type: functional; conditions: HepG2 2.2.15, 72 h; procedure, shortened: as §2
Hepatitis B virus [25] = test: Antiviral activity against Hepatitis B virus infected in human HepG2.2.15 cells assessed as inhibition of HBeAg secretion at 37.5 uM after 3 days by ELISA; assay type: functional; conditions: HepG2 2.2.15, 72 h; procedure, shortened: as §2
Hepatitis B virus [26] = test: Antiviral activity against Hepatitis B virus infected in human HepG2.2.15 cells assessed as inhibition of HBeAg secretion at 300 uM after 6 days by ELISA; assay type: functional; conditions: HepG2 2.2.15, 144 h; procedure, shortened: as §2
Hepatitis B virus [27] = test: Antiviral activity against Hepatitis B virus infected in human HepG2.2.15 cells assessed as inhibition of HBeAg secretion at 150 uM after 6 days by ELISA; assay type: functional; conditions: HepG2 2.2.15, 144 h; procedure, shortened: as §2
Hepatitis B virus [28] = test: Antiviral activity against Hepatitis B virus infected in human HepG2.2.15 cells assessed as inhibition of HBeAg secretion at 75 uM after 6 days by ELISA; assay type: functional; conditions: HepG2 2.2.15, 144 h; procedure, shortened: as §2
Hepatitis B virus [29] = test: Antiviral activity against Hepatitis B virus infected in human HepG2.2.15 cells assessed as inhibition of HBeAg secretion at 37.5 uM after 6 days by ELISA; assay type: functional; conditions: HepG2 2.2.15, 144 h; procedure, shortened: as §2
Hepatitis B virus [30] = test: Antiviral activity against Hepatitis B virus infected in human HepG2.2.15 cells assessed as inhibition of HBeAg secretion at 300 uM after 9 days by ELISA; assay type: functional; conditions: HepG2 2.2.15, 216 h; procedure, shortened: as §2
Hepatitis B virus [31] = test: Antiviral activity against Hepatitis B virus infected in human HepG2.2.15 cells assessed as inhibition of HBeAg secretion at 150 uM after 9 days by ELISA; assay type: functional; conditions: HepG2 2.2.15, 216 h; procedure, shortened: as §2
Hepatitis B virus [32] = test: Antiviral activity against Hepatitis B virus infected in human HepG2.2.15 cells assessed as inhibition of HBeAg secretion at 75 uM after 9 days by ELISA; assay type: functional; conditions: HepG2 2.2.15, 216 h; procedure, shortened: as §2
Hepatitis B virus [33] = test: Antiviral activity against Hepatitis B virus infected in human HepG2.2.15 cells assessed as inhibition of HBeAg secretion at 37.5 uM after 9 days by ELISA; assay type: functional; conditions: HepG2 2.2.15, 216 h; procedure, shortened: as §2

Q: With COc1ccc(/C=C/C(=O)O/N=C/c2ccco2)cc1OC as the molecule, how does the CC50 at 216 h [1] read?
A: 624 µM

Q: What about the IC50 (Hepatitis B virus [2]) of the same molecule?
A: 191 µM

Q: And the “Ratio CC50/IC50” value [3]?
A: 3.26

Q: And the IC50 (Hepatitis B virus [4])?
A: 202 µM

Q: What about the “Ratio CC50/IC50” value [5] of the same molecule?
A: 3.1

Q: And the inhibition at 300 µM (Hepatitis B virus [6])?
A: 47.2%

Q: What about the inhibition at 150 µM (Hepatitis B virus [7]) of the same molecule?
A: 39.7%

Q: And the inhibition at 75 µM (Hepatitis B virus [8])?
A: 33.6%

Q: What about the inhibition at 37.5 µM (Hepatitis B virus [9]) of the same molecule?
A: 19.9%

Q: And the inhibition at 300 µM (Hepatitis B virus [10])?
A: 53.8%

Q: What about the inhibition at 150 µM (Hepatitis B virus [11]) of the same molecule?
A: 44.2%

Q: What about the inhibition at 75 µM (Hepatitis B virus [12]) of the same molecule?
A: 36.5%

Q: What about the inhibition at 37.5 µM (Hepatitis B virus [13]) of the same molecule?
A: 20.8%

Q: And the inhibition at 300 µM (Hepatitis B virus [14])?
A: 55%

Q: And the inhibition at 150 µM (Hepatitis B virus [15])?
A: 47.3%

Q: What about the inhibition at 75 µM (Hepatitis B virus [16]) of the same molecule?
A: 39.4%

Q: What about the inhibition at 37.5 µM (Hepatitis B virus [17]) of the same molecule?
A: 21.2%

Q: What about the viability at 300 µM (Hepatitis B virus [18]) of the same molecule?
A: 103%

Q: What about the viability at 150 µM (Hepatitis B virus [19]) of the same molecule?
A: 114%

Q: And the viability at 75 µM (Hepatitis B virus [20])?
A: 120%

Q: What about the viability at 37.5 µM (Hepatitis B virus [21]) of the same molecule?
A: 128%

Q: What about the inhibition at 300 µM (Hepatitis B virus [22]) of the same molecule?
A: 41.8%

Q: What about the inhibition at 150 µM (Hepatitis B virus [23]) of the same molecule?
A: 30.4%

Q: What about the inhibition at 75 µM (Hepatitis B virus [24]) of the same molecule?
A: 18.2%

Q: What about the inhibition at 37.5 µM (Hepatitis B virus [25]) of the same molecule?
A: 14.1%

Q: What about the inhibition at 300 µM (Hepatitis B virus [26]) of the same molecule?
A: 48.8%

Q: And the inhibition at 150 µM (Hepatitis B virus [27])?
A: 42%

Q: And the inhibition at 75 µM (Hepatitis B virus [28])?
A: 27.9%

Q: What about the inhibition at 37.5 µM (Hepatitis B virus [29]) of the same molecule?
A: 20%

Q: What about the inhibition at 300 µM (Hepatitis B virus [30]) of the same molecule?
A: 56.6%

Q: What about the inhibition at 150 µM (Hepatitis B virus [31]) of the same molecule?
A: 43.7%

Q: And the inhibition at 75 µM (Hepatitis B virus [32])?
A: 37.3%

Q: And the inhibition at 37.5 µM (Hepatitis B virus [33])?
A: 27%
